Source: ChEMBL document CHEMBL4052702 (Bioorg Med Chem Lett, 2017)
Activity calls are given as the source filed them. No cut-off for these calls is given here.

Assays:
[1] = target: T1, Protein deacetylase HDAC6 (Homo sapiens) (UniProt Q9UBN7); assay: Inhibition of HDAC6 (unknown origin) assessed as remaining enzyme activity at 0.25 uM by ELISA-based assay
T1 sequence (whole entry): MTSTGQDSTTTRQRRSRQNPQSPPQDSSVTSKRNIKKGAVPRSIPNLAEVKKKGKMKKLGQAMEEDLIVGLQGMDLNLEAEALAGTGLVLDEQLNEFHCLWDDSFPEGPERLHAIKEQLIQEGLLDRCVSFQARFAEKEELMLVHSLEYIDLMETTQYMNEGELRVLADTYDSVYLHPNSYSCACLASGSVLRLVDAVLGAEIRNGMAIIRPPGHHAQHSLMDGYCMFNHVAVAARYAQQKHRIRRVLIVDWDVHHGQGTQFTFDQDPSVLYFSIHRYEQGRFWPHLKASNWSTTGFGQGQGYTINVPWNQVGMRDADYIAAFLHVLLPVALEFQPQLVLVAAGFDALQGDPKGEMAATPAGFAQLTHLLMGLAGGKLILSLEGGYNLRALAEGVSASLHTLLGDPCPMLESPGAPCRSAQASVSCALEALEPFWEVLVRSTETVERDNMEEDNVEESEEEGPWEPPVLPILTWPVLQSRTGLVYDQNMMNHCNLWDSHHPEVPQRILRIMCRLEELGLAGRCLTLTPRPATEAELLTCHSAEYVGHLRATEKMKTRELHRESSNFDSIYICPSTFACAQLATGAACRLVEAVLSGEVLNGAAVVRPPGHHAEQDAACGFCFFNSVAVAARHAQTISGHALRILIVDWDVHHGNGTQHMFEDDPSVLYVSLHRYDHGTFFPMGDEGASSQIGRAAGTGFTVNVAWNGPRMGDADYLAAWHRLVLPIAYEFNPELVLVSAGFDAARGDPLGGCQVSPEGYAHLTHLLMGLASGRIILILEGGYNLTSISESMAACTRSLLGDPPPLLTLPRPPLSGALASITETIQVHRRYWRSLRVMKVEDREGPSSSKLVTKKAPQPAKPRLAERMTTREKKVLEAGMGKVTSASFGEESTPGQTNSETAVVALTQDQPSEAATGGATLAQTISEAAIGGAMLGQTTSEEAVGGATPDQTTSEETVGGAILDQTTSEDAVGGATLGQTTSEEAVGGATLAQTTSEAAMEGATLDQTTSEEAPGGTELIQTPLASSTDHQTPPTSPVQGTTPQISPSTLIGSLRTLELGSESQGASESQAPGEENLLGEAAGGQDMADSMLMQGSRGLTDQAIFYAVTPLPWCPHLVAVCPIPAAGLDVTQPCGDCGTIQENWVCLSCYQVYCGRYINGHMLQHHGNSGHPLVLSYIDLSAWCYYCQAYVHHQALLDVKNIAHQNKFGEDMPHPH
How it was run: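 Single-concentration isoform screen using an ELISA-based HDAC activity assay, run in parallel against HDAC1, HDAC2, HDAC3 and HDAC6. Read-out is percent deacetylase activity remaining, given as the mean of at least two independent trials with standard error.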

Histone deacetylase 2 [2] = target: T2, Histone deacetylase 2 (Homo sapiens, UniProt Q92769); assay: Inhibition of HDAC2 (unknown origin) assessed as remaining enzyme activity at 0.25 uM by ELISA-based assay
How it was run: (§1)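 Isoform screen by ELISA-based HDAC activity assay against HDAC1, HDAC2, HDAC3 and HDAC6. Each analog was tested at one final concentration: 0.025, 0.125, 0.25 or 1.25 µM. Read-out is percent deacetylase activity remaining, given as the mean with standard error of at least two independent trials.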

Histone deacetylase 2 [3] = target: T2, Histone deacetylase 2; assay: Inhibition of HDAC2 (unknown origin) assessed as remaining enzyme activity at 5 x 10^-7 M by ELISA-based assay
Homo sapiens [4] = organism: Homo sapiens; assay: Inhibition of HDAC in human HeLa-S3 cells lysates assessed as remaining enzyme activity at 3 x 10^-6 M pre-incubated for 15 mins before HDAC-Glo I/II substrate addition and measured after 30 mins post substrate addition; type: cell-free
Histone deacetylase 3 [5] = target: T3, Histone deacetylase 3 (Homo sapiens, UniProt O15379); assay: Inhibition of HDAC3 (unknown origin) assessed as remaining enzyme activity at 0.25 uM by ELISA-based assay; how it was run: as §1
Homo sapiens [6] = organism: Homo sapiens; assay: Inhibition of HDAC in human HeLa-S3 cells lysates assessed as remaining enzyme activity at 1.5 x 10^-6 M pre-incubated for 15 mins before HDAC-Glo I/II substrate addition and measured after 30 mins post substrate addition; type: cell-free
Histone deacetylase 3 [7] = target: T3, Histone deacetylase 3; assay: Inhibition of HDAC3 (unknown origin) assessed as remaining enzyme activity at 5 x 10^-7 M by ELISA-based assay
Homo sapiens [8] = organism: Homo sapiens; assay: Inhibition of HDAC in human HeLa-S3 cells lysates assessed as remaining enzyme activity at 1.2 x 10^-5 M pre-incubated for 15 mins before HDAC-Glo I/II substrate addition and measured after 30 mins post substrate addition; type: cell-free
Histone deacetylase 1 [9] = target: T4, Histone deacetylase 1 (Homo sapiens, UniProt Q13547); assay: Inhibition of HDAC1 (unknown origin) assessed as remaining enzyme activity at 0.25 uM by ELISA-based assay; how it was run: as §1
Histone deacetylase 1 [10] = target: T4, Histone deacetylase 1; assay: Inhibition of HDAC1 in human U937 cells assessed as increase in acetylated-histone H3 level at 10 to 40 uM incubated for 18 hrs by Western blot method; type: cell-based
How it was run: (§2)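 U937 cells were treated with 10–40 µM compound, with a 1% DMSO vehicle control. Cells were then lysed and the lysates run on SDS-PAGE and transferred to PVDF. Blots were probed for histone H3 acetyl-Lys9, which reports class I HDAC (1, 2, 3) inhibition, with GAPDH as the loading control. Repeat trials were run.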

Histone deacetylase 3 [11] = target: T3, Histone deacetylase 3; assay: Inhibition of HDAC3 in human U937 cells assessed as increase in acetylated-histone H3 level at 10 to 40 uM incubated for 18 hrs by Western blot method; type: cell-based; how it was run: as §2
[12] = target: T1, Protein deacetylase HDAC6 (Homo sapiens); assay: Inhibition of HDAC6 in human U937 cells assessed as increase in acetylated-alpha-tubulin level incubated for 18 hrs by Western blot method; type: cell-based
How it was run: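 U937 cells were treated with inhibitor at 10–40 µM, with 1% DMSO as vehicle control. Cells were then lysed, run on SDS-PAGE, transferred to PVDF and western-blotted for acetyl-Lys40 α-tubulin, with acetyl-Lys9 histone H3 as the class I marker. GAPDH was probed as a loading control, and trials were repeated.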

Histone deacetylase 2 [13] = target: T2, Histone deacetylase 2; assay: Inhibition of HDAC2 in human U937 cells assessed as increase in acetylated-histone H3 level at 10 to 40 uM incubated for 18 hrs by Western blot method; type: cell-based; how it was run: as §2

T3 sequence (O15379 whole entry): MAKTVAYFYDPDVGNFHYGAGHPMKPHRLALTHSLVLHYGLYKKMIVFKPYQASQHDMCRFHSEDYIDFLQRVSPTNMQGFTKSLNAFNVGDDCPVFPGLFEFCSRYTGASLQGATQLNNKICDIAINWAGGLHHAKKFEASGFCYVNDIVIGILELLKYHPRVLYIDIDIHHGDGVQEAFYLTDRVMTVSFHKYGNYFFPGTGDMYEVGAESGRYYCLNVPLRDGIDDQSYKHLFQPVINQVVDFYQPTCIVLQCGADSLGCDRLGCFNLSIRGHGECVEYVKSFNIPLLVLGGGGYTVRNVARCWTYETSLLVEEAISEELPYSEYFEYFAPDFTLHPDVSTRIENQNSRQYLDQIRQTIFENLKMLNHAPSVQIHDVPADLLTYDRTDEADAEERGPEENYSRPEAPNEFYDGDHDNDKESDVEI
T2 sequence (Q92769 whole entry, canonical isoform): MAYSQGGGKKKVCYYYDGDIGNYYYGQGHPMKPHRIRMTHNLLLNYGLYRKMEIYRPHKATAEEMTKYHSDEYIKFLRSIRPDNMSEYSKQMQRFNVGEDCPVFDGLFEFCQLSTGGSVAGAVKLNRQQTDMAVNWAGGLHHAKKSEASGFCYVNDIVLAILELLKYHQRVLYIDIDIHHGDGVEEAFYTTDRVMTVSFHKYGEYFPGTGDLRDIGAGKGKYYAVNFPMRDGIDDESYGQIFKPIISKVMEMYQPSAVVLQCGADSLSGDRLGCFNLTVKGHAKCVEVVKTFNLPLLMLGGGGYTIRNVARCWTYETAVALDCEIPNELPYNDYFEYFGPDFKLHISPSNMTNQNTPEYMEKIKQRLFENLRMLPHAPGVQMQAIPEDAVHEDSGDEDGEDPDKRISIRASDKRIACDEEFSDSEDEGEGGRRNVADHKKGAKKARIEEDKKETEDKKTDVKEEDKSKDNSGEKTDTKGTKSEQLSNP
T4 sequence (Q13547 whole entry): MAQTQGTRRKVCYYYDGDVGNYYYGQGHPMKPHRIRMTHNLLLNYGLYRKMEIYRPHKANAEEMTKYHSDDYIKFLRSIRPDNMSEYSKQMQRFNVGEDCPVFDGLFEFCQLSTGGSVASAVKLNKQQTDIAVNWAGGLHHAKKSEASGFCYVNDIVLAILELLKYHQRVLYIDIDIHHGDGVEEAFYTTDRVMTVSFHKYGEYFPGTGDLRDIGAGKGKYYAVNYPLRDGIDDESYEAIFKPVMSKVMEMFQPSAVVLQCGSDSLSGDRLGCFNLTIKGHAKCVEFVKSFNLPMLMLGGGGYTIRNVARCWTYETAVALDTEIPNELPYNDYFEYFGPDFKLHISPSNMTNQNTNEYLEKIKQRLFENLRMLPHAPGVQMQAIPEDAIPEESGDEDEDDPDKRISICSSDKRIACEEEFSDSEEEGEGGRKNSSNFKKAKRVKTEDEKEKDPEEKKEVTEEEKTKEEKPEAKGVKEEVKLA

Activity [1] [%] | Activity (Histone deacetylase 2 [2]) [%] | Activity (Histone deacetylase 2 [3]) [%] | Activity (Histone deacetylase 3 [5]) [%] | Activity (Histone deacetylase 3 [7]) [%] | Activity (Histone deacetylase 1 [9]) [%] | inhibition (Histone deacetylase 1 [10]) | inhibition (Histone deacetylase 3 [11]) | inhibition [12] | inhibition (Histone deacetylase 2 [13]) | SMILES | Activity (Homo sapiens [4]) [%] | Activity (Homo sapiens [6]) [%] | Activity (Homo sapiens [8]) [%]
35 | 83 | 73 | 74 to 92 | 83 | 81 to 84 |  |  |  |  | CCCCC(CCCC(=O)NO)CCC(=O)Nc1ccccc1 (stereo not drawn) | 66 | 88 | 23
 |  |  |  |  |  | Active | Active | Dose-dependent effect | Active | O=C(CCCC(CCC(=O)Nc1ccccc1)Cc1ccccc1)NO (stereo not drawn) |  |  | 
